{
  "source": "paper PMC7797077",
  "about": "(Nucleic Acids Research, 2020)",
  "key": {"[1]": {"biological_target": "AF9 YEATS domain (2-138) (human) (UniProt P42568)", "test": "ITC"}, "[2]": {"biological_target": "YEATS2 YEATS domain (201-332) (human) (UniProt Q9ULM3)", "sequence (Q9ULM3 201-332)": "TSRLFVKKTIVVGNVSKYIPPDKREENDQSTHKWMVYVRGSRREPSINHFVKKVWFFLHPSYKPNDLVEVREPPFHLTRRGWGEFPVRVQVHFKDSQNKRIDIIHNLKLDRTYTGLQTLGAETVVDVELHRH", "test": "ITC"}, "[3]": {"biological_target": "YEATS2 YEATS domain (201-332) S230F (human) (UniProt Q9ULM3)", "sequence (Q9ULM3 201-332 S230F)": "as the sequence (Q9ULM3 201-332) above, with S30F counted along it", "test": "ITC"}, "[4]": {"tested_on": "histone Kbz in HEK 293T, HeLa, HCT116 and HepG2 cells", "test": "Western blot of core histone Kbz levels after NaBz treatment", "format": "cell-based, human", "conditions": "24-h treatment with NaBz at various concentrations"}, "[5]": {"tested_on": "nuclear Kbz in HEK 293T and HCT116 cells", "test": "Immunofluorescence staining of Kbz after NaBz treatment", "format": "cell-based, human", "conditions": "10 mM NaBz, 24 h", "how_it_was_run": "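Cells were fixed in 4% formaldehyde for 20 min at RT, permeabilized on ice with 0.5% Triton X-100 for 10 min, and blocked in 3% BSA for 1 h. Anti-pan Kbz (1:500) was applied overnight at 4°C, then Alexa Fluor 594 anti-mouse (1:1000) for 1 h. Mounted with DAPI; confocal imaging.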"}, "[6]": {"tested_on": "histone Kbz and Kac in mouse intestinal epithelial cells", "test": "NaBz water feeding in mice, western blot of histone Kbz and Kac", "format": "in vivo, C57BL/6N mice", "conditions": "ten days of NaBz water feeding at 10, 20 and 50 mM", "how_it_was_run": "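SPF-housed mice drank NaBz water for 10 days. Intestinal tissue was shaken at 200 rpm, 37°C, 20 min in HBSS (no Ca²⁺/Mg²⁺) with 10 mM HEPES, 5 mM EDTA, 1 mM DTT and 3% FBS. Released epithelial cells were pelleted at 1500 rpm, 4°C. Total histones were kit-extracted and BCA-quantified, then run on SDS-PAGE and PVDF. Primary antibodies overnight at 4°C; HRP secondary 1:5,000; ECL. Histone H4 served as loading control; duplicate mice.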"}, "[7]": {"biological_target": "T1, AF9 YEATS domain (2-138) F28S (human, UniProt P42568 2-138, F28S)", "T1 sequence (looked up)": "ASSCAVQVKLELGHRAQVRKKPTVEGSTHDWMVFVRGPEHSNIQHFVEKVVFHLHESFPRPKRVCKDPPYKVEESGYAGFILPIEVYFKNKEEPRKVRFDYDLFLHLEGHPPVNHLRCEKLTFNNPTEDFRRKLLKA", "test": "ITC"}},
  "note": "Where no end group is shown, it is not given here. The star is where a group is joined. Bz = O=C(c1ccccc1)*",
  "data": [
    {"molecule": "histone H3_(2-16)K9bz peptide (from UniProt P68431 3-17)", "values": [
      {"measurement": "Kd", "setting": "[1]", "result": 5.97, "unit": "µM"}
    ]},
    {"molecule": "histone H3_(15-39)K27bz peptide (from UniProt P68431 16-40)", "values": [
      {"measurement": "Kd", "setting": "[2]", "result": 21.6, "unit": "µM"},
      {"measurement": "dH", "setting": "[3]", "result": -6.8, "unit": "kcal/mol"}
    ]},
    {"molecule": "O=C([O-])c1ccccc1.[Na+]", "note": "[NaBz, Sodium benzoate]", "values": [
      {"measurement": "signals of histone Kbz (pan Kbz western blot)", "setting": "[4]", "result": "upregulated in a dose-dependent manner"},
      {"measurement": "nuclear Kbz signals (immunofluorescence)", "setting": "[5]", "result": "lightened up"},
      {"measurement": "pan Kac level of histone in mouse intestinal epithelial cells", "setting": "[6]", "result": "not stimulated"},
      {"measurement": "histone Kbz signal in mouse intestinal epithelial cells", "setting": "[6]; two mice per concentration", "result": "clearly boosted"}
    ]},
    {"molecule": "RTKQTARK(Bz)STGGKAP (peptide, UniProt P68431 3-17, looked up)", "note": "[histone H3_(2-16)K9bz peptide]", "values": [
      {"measurement": "fold binding enhancement over WT AF9 YEATS", "setting": "[7]", "result": "~1.6", "unit": "fold"}
    ]}
  ]
}
